Source: PubChem BioAssay (several laboratories)
NPY-Y1 PAM-ag: NPY-Y1 receptor potentiators or agonists, primary screen, cell-based; NPY-Y1 expressing cells, potentiator/agonist activation; activation, % at 3.6 µM; Neuropeptide Y receptor type 1 (Homo sapiens), P25929; AID 1304, 2008; 220,000 compounds, 0.37% hits; in the data active = activation above about 33%, passing the limit was not always enough;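 also: cells stimulated with NPY at EC10 then isoproterenol at EC100; 0% = low agonist plus stimulus and 100% = saturating agonist plus stimulus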
NPY Y2 blocker: NPY-Y2 receptor antagonists, primary screen, cell-based; Neuropeptide Y receptor type 2 (Homo sapiens), P49146; NPY-Y2 expressing cells, antagonist mode; inhibition, % at 2.7 µM; 140,000 compounds, 0.99% hits; AID 793, 2007; in the data active = inhibition above about 17%;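 also: 0% = vehicle with agonist challenge and 100% = reference antagonist with challenge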
NPY2 pot ag: NPY-Y2 potentiators or agonists, primary screen, cell-based; cells expressing NPY-Y2, potentiator/agonist read-out; activation, % at 3.6 µM; 220,000 compounds, 0.45% hits; AID 1359, 2008; in the data active = activation above about 27%;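 also: cells stimulated with NPY near EC25 plus isoproterenol at EC100; 0% = vehicle plus submaximal agonist and 100% = vehicle plus saturating agonist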
NPY-Y1 antag: NPY-Y1 receptor antagonists, primary screen, cell-based. Neuropeptide Y receptor type 1 (Homo sapiens), P25929. HEK293-CNG Y1 cells, membrane potential fluorescence; NPY at EC95, then isoproterenol. inhibition, % at 3.6 µM. 200,000 compounds, 1% hits;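 active = inhibition above the campaign mean inhibition of all tested compounds plus 3 SD, cut at about 20% in these data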;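 also: 0% = DMSO wells given NPY plus isoproterenol and 100% = isoproterenol alone without NPY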
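Assay system: HEK293 cells with Y1 receptor plus CNG channel | Probe or stimulus: NPY (25 nM), isoproterenol (1 µM), Ro 20-1724 (25 µM) | Timing: Compound incubation 1 h at room temperature, readout 45 min post-stimulation | Measured by: Membrane-potential fluorescent dye readout | Benchmarks: High control isoproterenol alone, low control NPY with isoproterenol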
EP2 antag: human EP2 receptor antagonists, primary screen, TR-FRET cAMP, C6 glioma cells | inhibition, % at 25 µM | AID 1422, 2008 | 260,000 compounds, 0.52% hits | Prostaglandin E2 receptor EP2 subtype (Homo sapiens), P43116 | C6 glioma cells expressing human EP2; cells stimulated with saturating PGE2;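 active = percent inhibition above 40 after rounding to a whole number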;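 also: rat C6 glioma host cells with rolipram phosphodiesterase inhibitor present; the protocol text gives 20 µM as final concentration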
Target sequence (P43116 whole entry, looked up): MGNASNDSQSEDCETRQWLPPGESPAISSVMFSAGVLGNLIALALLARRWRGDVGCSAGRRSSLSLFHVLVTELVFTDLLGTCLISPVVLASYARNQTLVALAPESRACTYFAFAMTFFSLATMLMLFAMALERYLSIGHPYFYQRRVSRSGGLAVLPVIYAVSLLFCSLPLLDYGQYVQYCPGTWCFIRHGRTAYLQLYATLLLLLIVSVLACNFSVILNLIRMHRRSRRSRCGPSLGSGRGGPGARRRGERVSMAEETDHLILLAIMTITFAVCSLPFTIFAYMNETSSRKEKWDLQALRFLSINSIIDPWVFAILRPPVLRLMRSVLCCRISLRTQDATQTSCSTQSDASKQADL
EP2 modulator: EP2 receptor modulators, cAMP readout, primary screen, cell-based, HTRF cAMP, PGE2 stimulation; EP2-expressing cells, cAMP HTRF FRET, PGE2 co-stimulation; induction, % at 25 µM; 260,000 compounds, 0.83% hits; AID 940, 2007;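 active = compounds whose cAMP rise, as percent of the full-agonist control response, exceeds 60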;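 also: rat C6 glioma line stably carrying human EP2 under a CMV promoter; the protocol text gives 20 µM as final concentration; 100% = response of wells given 1 µM PGE2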
Starred values were filed as active, the others as inactive; / = no result given; ! = a repeat was not active. The list is not random: actives were taken first. Their share in the collection is about 2.8%.

SMILES	NPY-Y1 PAM-ag	NPY Y2 blocker	NPY2 pot ag	NPY-Y1 antag	EP2 antag	EP2 modulator
CCOC(=O)c1c(C)n(C)c2ccc(O)c(CN3CCN(C)CC3)c12	-13	4	-2	5	19	-11
O=C(O)c1cc(-c2ccc(-c3ccccc3)cc2)nc2cc3ccccc3cc12	/	/	/	/	46*	-52
O=C(CCCN1C(=O)/C(=C/c2ccco2)SC1=S)Nc1ccccc1C(=O)O	17	/	22	/	16	-36
CCC(c1nnnn1Cc1cccs1)N1CCN(C2CCCC2)CC1 (configuration not stated)	-21	17	-10	5	11	21
COC(=O)c1c(NC(=O)c2ccco2)sc(C(=O)Nc2cccc(Cl)c2C)c1C	/	/	/	/	26	-3
COc1ccc2[nH]c(=O)c(CN(Cc3ccc(C)cc3)C(=O)Nc3ccccc3OC)cc2c1	/	/	/	/	8	61*
COc1ccc(-c2nc(NC(=O)c3[nH]c(C)c(C(C)=O)c3C)sc2C)cc1	-11	/	3	-4	100*	-64
Cn1c(=O)[nH]c(=O)c2c1nc(N1CCCCC1)n2CCCSc1nnnn1-c1ccccc1	-37	1	-8	10	5	17
COc1ccc([N+](=O)[O-])cc1NC(=O)CCCOc1ccccc1	-4	13	12	3	7	-28
CC1CCCCN1c1nc2c(c(=O)[nH]1)CCN(Cc1ccc(F)cc1)C2 (configuration not stated)	/	/	/	/	/	-8
COc1cccc(S(=O)(=O)NCc2ccc(C(=O)Nc3ccc(Cl)c(Cl)c3)cc2)c1	44*	1	23	-12	17	-34
COc1ccc(-c2cc(C(=O)Nc3nc4c(C)cccc4s3)c3ccccc3n2)cc1OC	-85	45*	-33	47*	4	-28
O=c1oc2cc(O)c(Cl)cc2c2ccccc12	-24	5	2	4	29	61*
Cc1cnc(NC(=O)c2nn(C)cc2[N+](=O)[O-])s1	-10	/	4	-1	46*	-37
Cc1ccc(Cl)cc1-c1ccc(C(c2c(C)[nH][nH]c2=O)c2c(C)[nH][nH]c2=O)o1	/	/	/	/	19	-81
CCCC(=O)Nc1ccc(NC(=O)CSc2nnc(-c3cccnc3)n2CC)cc1	/	/	/	/	16	1
COc1ccccc1/C=N/n1c(C)nnc1-n1nc(C)cc1C	-22	1	-11	-2	5	29
Cc1onc(-c2c(F)cccc2Cl)c1C(=O)ONC(=O)c1ccccc1	-18	/	-23	/	7	-14
Cc1cc(C)c(C#N)c(N2CCN(Cc3ccc4c(c3)OCO4)CC2)n1	-15	7	-9	9	15	32
O=S(=O)(O)c1ccc(N=Nc2ccc3c(S(=O)(=O)O)cccc3c2O)c2ccccc12	/	/	/	/	56*	-9
COc1ccc(OCC(=O)NC(=S)Nc2ccc(S(=O)(=O)Nc3cc(OC)nc(OC)n3)cc2)cc1	7	6	1	1	64*	-65
Cc1cc(C)nc(N2CCC(C(=O)Nc3ccc(F)cc3F)CC2)n1	/	/	/	/	11	-46
CC(C)NC(=O)CSc1nnc2c(n1)[nH]c1ccc(F)cc12	/	/	/	/	5	-27
COc1ccc(C=O)cc1COc1ccc([N+](=O)[O-])c(C)c1	-2	/	-8	13	4	-11
COc1ccc(C(=O)C(CCCCC(CN(C)C)C(=O)c2ccc(OC)cc2)CN(C)C)cc1 (configuration not stated)	-93	22*	-23	21*	/	-16
SMILES	NPY-Y1 PAM-ag	NPY Y2 blocker	NPY2 pot ag	NPY-Y1 antag	EP2 antag	EP2 modulator
O=C(N/N=C/C(Br)=C\c1ccccc1)c1n[nH]c2c1CCC2	-39	7	-28	1	/	-17
Nc1nc(-c2cc(-c3cccc4ccccc34)nc(N)n2)cc(-c2cccc3ccccc23)n1	/	/	/	/	57*	-10
O=C(Cc1c(Cl)cccc1Cl)N1CCC2(CC1)CC(O)(c1ccc(F)cc1)CO2 (configuration not stated)	/	/	/	/	/	-18
CCOc1ccc(NCC(=O)N/N=C/C=C/c2ccccc2)cc1	-26	2	-7	3	2	-78
CCN(C(=O)C1CC1)c1nc(-c2cc(OC)ccc2OC)cs1	/	/	/	/	9	65*
C=CCn1c(=S)[nH]c2scc(-c3ccc(C)o3)c2c1=O	0	/	-3	3	34	-7
Cc1nc2c(c(=O)[nH]1)CCN(C(=O)c1cc3c(s1)CCC3)C2	/	/	/	/	2	-10
OC(c1cc(C(F)(F)F)nc2c(Cl)cc(Cl)cc12)C1CCCCN1 (configuration not stated)	66*	/	62*	/	1	-7
COc1ccccc1NC(=O)N(Cc1cccs1)Cc1cc2cccc(C)c2[nH]c1=O	/	/	/	/	7	-9
O=C(Nc1ccc(NC(=O)C2CC2)nc1)c1ccccn1	5	2	-2	-3	41*	-1
Cc1cc(NS(=O)(=O)c2ccc(NC(=S)NC(=O)c3ccc(F)cc3)cc2)no1	10	0	9	2	46*!	-142
COc1cccc(OC)c1C(=O)Nc1ccc(NC(=O)c2ccco2)c(C)c1	/	/	/	/	6	4
Cc1ccc(S(=O)(=O)NCc2c(Cl)cccc2Oc2ccccc2)cc1	2	/	-3	/	10	69*
O=C(O)c1cccc(S(=O)(=O)Nc2ccccn2)c1	/	/	/	/	63*	-36
COc1cc2c(cc1OC)C(c1cccc([N+](=O)[O-])c1)N(C(=O)c1ccc(F)cc1)CC2 (configuration not stated)	-27	33*	-2	32*	2	6
CCC(C)(C)n1nnnc1C(C(C)C)N(Cc1cccs1)Cc1cc2ccc(OC)cc2[nH]c1=O (configuration not stated)	/	/	/	/	13	54
Nc1cccc(S(=O)(=O)NCc2cccnc2)c1	/	/	/	/	5	-3
c1ccc2c(N3CCCCC3)nc(N3CCCC3)nc2c1	-53	32*	-29	56*	6	2
Clc1ccc2[nH]c3c(N4CCC5(CC4)OCCO5)ncnc3c2c1	-19	3	-14	7	46*	-60
CCOC(=O)C(C)On1c(-c2ccc(Cl)cc2)nc2ccc([N+](=O)[O-])cc21 (configuration not stated)	-15	13	-21	11	5	21
Cc1[nH]nc2c1C(c1ccc(F)cc1)C(C#N)=C(N)O2 (configuration not stated)	4	3	1	-4	11	-24
CCOC(=O)C1CCCN(Cc2c(Cl)cccc2Cl)C1 (configuration not stated)	4	4	-9	-2	1	61*
CC(C)CCOC(=O)/C(=C/c1ccco1)NC(=O)/C=C/c1ccccc1	-47	18*	-19	21*	4	26
